As a reminder, the EC50 is the concentration giving half of the maximal effect.

Assay [1] concerns Human immunodeficiency virus 1. Description: Ratio of EC50 for HIV1 NL4-3 harboring L10F/L24I/M46I/L63P/A71V/G73S/V82T amino acid substitution in protease encoding region to EC50 for HIV1 NL4-3. The format is functional. The method in brief: (§1)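 MT-4 cells (10^5/ml) infected with 100 TCID50s of PI-selected HIV-1NL4-3 variants or the parental strain, with or without serial drug concentrations, at 37°C. Day 7 supernatant p24 Gag measured by chemiluminescent enzyme immunoassay. […] Triplicate. Ratio is variant EC50 over wild-type EC50.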

Assay [2] deals with Human immunodeficiency virus 1. Description: Ratio of EC50 for HIV1 NL4-3 harboring M46I/V82F/I84V amino acid substitution in protease encoding region to EC50 for HIV1 NL4-3. It is filed as functional. The method in brief: as §1
Assay [3] has as its system Human immunodeficiency virus 1. Description: Antiviral activity against HIV1 NL4-3 infected in human MT4 cells assessed as inhibition of p24 gag protein production by ELISA. The format is functional, organism-based. The following applies: Human immunodeficiency virus 1, NL4-3, MT4. The method in brief:
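MT-4 cells (10^5/ml) were infected with 100 TCID50s of HIV-1 and cultured at 37°C with or without various drug concentrations. On day 7, supernatant p24 Gag was measured by automated chemiluminescent enzyme immunoassay. […] Assays were run in triplicate.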
In general terms: In an ELISA, binding on a coated surface is turned into a signal by an enzyme label.

The subject of assay [4] is Human immunodeficiency virus 1. Description: Ratio of EC50 for HIV1 NL4-3 harboring L10F/V32I/M46I/I54M//A71V/I84V amino acid substitution in protease encoding region to EC50 for HIV1 NL4-3. The format is functional. The method in brief:
as §1

The test system of assay [5] is Human immunodeficiency virus 1. The assay is described as follows: Antiviral activity against HIV1 NL4-3 harboring L10F/L24I/M46I/L63P/A71V/G73S/V82T amino acid substitution in protease encoding region infected in human MT4 cells assessed as inhibition of p24 Gag protein production selected at 5 uM of indinavir by ELISA. It is filed as functional, organism-based. Particulars: Human immunodeficiency virus 1, NL4-3, MT4. In a few lines: (§2)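 HIV-1NL4-3 (500 TCID50s) was passaged in MT-4 cells, starting at 0.01–0.03 µM PI and raising the drug generally two- to threefold as virus propagated. Cell-free passage used day-7 supernatants. Variants were then tested in MT-4 cells (10^5/ml) with 100 TCID50s, with or without drug, at 37°C. Day-7 p24 Gag was read by chemiluminescent immunoassay; EC50 vs drug-free control; triplicate.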

For assay [6], the system named is Human immunodeficiency virus 1. The assay is described as follows: Antiviral activity against HIV1 NL4-3 harboring M46I/V82F/I84V amino acid substitution in protease encoding region infected in human MT4 cells assessed as inhibition of p24 Gag protein production selected at 5 uM of ritonavir by ELISA. The format is functional, organism-based. The following applies: Human immunodeficiency virus 1, NL4-3, MT4. The method in brief:
as §2

The subject of assay [7] is Human immunodeficiency virus 1. The assay is described as follows: Ratio of EC50 for HIV1 NL4-3 harboring L10F/D30N/K45I/A71V/T74S amino acid substitution in protease encoding region to EC50 for HIV1 NL4-3. The format is functional.
In assay [8] the test system is Human immunodeficiency virus 1. Description: Antiviral activity against HIV1 NL4-3 harboring L10I/G48V/I54V/L90M amino acid substitution in protease encoding region infected in human MT4 cells assessed as inhibition of p24 Gag protein production selected at 5 uM of saquinavir by ELISA. The following applies: Human immunodeficiency virus 1, NL4-3, MT4. The format is functional, organism-based. The method in brief:
as §2

For assay [9], the system named is Human immunodeficiency virus 1. Description: Antiviral activity against HIV1 NL4-3 harboring L10F/V32I/M46I/I54M//A71V/I84V amino acid substitution in protease encoding region infected in human MT4 cells assessed as inhibition of p24 Gag protein production selected at 5 uM of amprenavir by ELISA. The format is functional, organism-based. Particulars: Human immunodeficiency virus 1, NL4-3, MT4. The method in brief:
(§3)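 Cell-free passage used day-7 supernatants. Variants were then tested in MT-4 cells (10^5/ml) with 100 TCID50s, with or without drug, at 37°C. Day-7 p24 Gag was read by chemiluminescent immunoassay; EC50 vs drug-free control; triplicate.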

For assay [10], the system named is Human immunodeficiency virus 1. The assay is described as follows: Ratio of EC50 for HIV1 NL4-3 harboring L10F/M46I/I54V/V82A amino acid substitution in protease encoding region to EC50 for HIV1 NL4-3. It is filed as functional. The method in brief: as §1
For assay [11], the system named is Human immunodeficiency virus 1. The assay is described as follows: Antiviral activity against HIV1 NL4-3 harboring L10F/M46I/I54V/V82A amino acid substitution in protease encoding region infected in human MT4 cells assessed as inhibition of p24 Gag protein production selected at 1 uM of Lopinavir by ELISA. It is filed as functional, organism-based. Particulars: Human immunodeficiency virus 1, NL4-3, MT4. In a few lines: as §3

In assay [12] the test system is Human immunodeficiency virus 1. Description: Ratio of EC50 for HIV1 NL4-3 harboring L10I/G48V/I54V/L90M amino acid substitution in protease encoding region to EC50 for HIV1 NL4-3. The format is functional. The method in brief: as §1
Assay [13] has as its system Human immunodeficiency virus 1. Description: Ratio of EC50 for HIV1 NL4-3 harboring L23I/K43I/M46I/I50L/G51A/A71V amino acid substitution in protease encoding region to EC50 for HIV1 NL4-3. The format is functional. In a few lines: as §1
Assay [14] deals with Human immunodeficiency virus 1. The assay is described as follows: Ratio of EC50 for HIV1 NL4-3 harboring L10F/L33F/M46I/I47V/Q58E/V82I/I84V/I85V amino acid substitution in protease encoding region to EC50 for HIV1 NL4-3. The format is functional. In a few lines: as §1
The subject of assay [15] is Human immunodeficiency virus 1. The assay is described as follows: Antiviral activity against HIV1 NL4-3 harboring L10F/D30N/K45I/A71V/T74S amino acid substitution in protease encoding region infected in human MT4 cells assessed as inhibition of p24 Gag protein production selected at 5 uM of nelfinavir by ELISA. It is filed as functional, organism-based. Particulars: Human immunodeficiency virus 1, NL4-3, MT4. In a few lines: as §2

The test system of assay [16] is Human immunodeficiency virus 1. Description: Antiviral activity against HIV1 NL4-3 harboring L10F/L33F/M46I/I47V/Q58E/V82I/I84V/I85V amino acid substitution in protease encoding region infected in human MT4 cells assessed as inhibition of p24 Gag protein production selected at 5 uM of GRL-02031 by ELISA. The format is functional, organism-based. Particulars: Human immunodeficiency virus 1, NL4-3, MT4. The method in brief:
as §3

Assay [17] deals with Human immunodeficiency virus 1. Description: Antiviral activity against HIV1 NL4-3 harboring L23I/K43I/M46I/I50L/G51A/A71V amino acid substitution in protease encoding region infected in human MT4 cells assessed as inhibition of p24 Gag protein production selected at 1 uM of atazanavir by ELISA. The format is functional, organism-based. Particulars: Human immunodeficiency virus 1, NL4-3, MT4. In a few lines: as §2

Each structure is given as a SMILES string.

As for `COC(=O)N[C@H](C(=O)N[C@@H](Cc1ccccc1)[C@@H](O)CN(Cc1ccc(-c2ccccn2)cc1)NC(=O)[C@@H](NC(=O)OC)C(C)(C)C)C(C)(C)C` [ATAZANAVIR], the “Ratio EC50” value in assay [1] was determined as 15; in assay [2] it was 5; in assay [4], 1; in assay [7], 6; in assay [10], 10; in [12], 74. Besides, the results for the “Ratio EC50” value in assay [13] and in assay [14] were 72 and 8, respectively. Besides, the EC50 came to 4.3 nM in assay [3]; 63 nM in assay [5]; 21 nM in [6]; 320 nM in [8]; 3.2 nM in assay [9]; 41 nM in [11]. Moreover, the EC50 in assay [15] was determined as 24 nM; in assay [16], 36 nM; in assay [17], 310 nM.

The values are drawn from ChEMBL document CHEMBL1649117, “GRL-02031, a novel nonpeptidic protease inhibitor (PI) containing a stereochemically defined fused cyclopentanyltetrahydrofuran potent against multi-PI-resistant human immunodeficiency virus type 1 in vitro” (Antimicrob Agents Chemother, 2009).
